Assay results collected from several papers.
Target: Serine/threonine-protein kinase 10 (STK10, Homo sapiens, UniProt O94804)

O=C(Nc1c[nH]nc1C(=O)NC1CCNCC1)c1cc(F)cc(F)c1 — remaining binding (binding, competition with immobilised ligand; 1 µM): 100%
Cc1cnc(Nc2ccc(C(=O)N3CCC(N4CCCC4)CC3)cc2)nc1-c1cc2ccccc2s1 — remaining binding (binding, competition with immobilised ligand; 1 µM): 14%
COc1ncc2cc3ccccc3nc2c1C#N — remaining binding (cell-free assay, competition with immobilised ligand; 5 µM): 100%
C[C@@H]1CN(c2cc(-c3nn(C)c4ccc(OC5(C)CC5)cc34)ncn2)C[C@H](C)O1 — remaining binding (cell-free assay, competition with immobilised ligand; 1 µM): 91%
O=C(c1ccc(Nc2nccc(-c3cc4ccccc4s3)n2)cc1)N1CCC(N2CCCC2)CC1 — remaining binding (binding, competition with immobilised ligand; 1 µM): 58%
C[C@@H]1CCN(c2nccc(-c3cnn4ncccc34)n2)C1 — remaining binding (binding; 1 µM): 98%
CS(=O)(=O)NCC[C@H](NC(=O)c1cncc2c1cnn2-c1ccc(F)cc1)c1ccnc(S(C)(=O)=O)c1 — remaining binding (cell-free assay, competition with immobilised ligand; 1 µM): 100%
O=C(c1ccc(Nc2ncc(Cl)c(-c3ccc(Cl)s3)n2)cc1)N1CCC(N2CCCC2)CC1 — remaining binding (binding, competition with immobilised ligand; 1 µM): 28%
Cc1c(NC(=O)c2cc(C(N)=O)nc3cc(F)ccc23)c(C(F)(F)F)nn1Cc1ccc(C(C)(C)C)cc1 — remaining binding (cell-free assay, competition with immobilised ligand; 1 µM): 88%
CNC(=O)[C@@H]1CC[C@@H](n2c(-c3ccc4cnccc4c3)nc3ccc(C(=O)NCc4cccc(C(N)=O)c4)cc32)C1 — remaining binding (binding, competition with immobilised ligand; 1 µM): 83%
CN(CCCC(F)(F)F)c1nccc(-c2cnn3ncccc23)n1 — remaining binding (binding; 1 µM): 100%
CN(C(=O)c1ccccc1)c1cc(N(C)c2ccc3c(c2)CCc2ccc(C(=O)NCCN4CCOCC4)cc2C3=O)ccc1F — remaining binding (cell-free assay, competition with immobilised ligand; 1 µM): 100%
F[C@@H]1CCN(c2nccc(-c3cnn4ncccc34)n2)C1 — remaining binding (binding; 1 µM): 90%
COc1cnc(Nc2cccc(S(N)(=O)=O)c2)nc1N1CCN(c2ccccc2)CC1 — remaining binding (binding, competition with immobilised ligand; 1 µM): 100%
CN(C)c1ncc(F)c(-c2cnn3ncccc23)n1 — remaining binding (binding; 1 µM): 42%
FC(F)(F)Oc1cccc(-c2cnc3ccc(-c4ccncc4)nn23)c1 — remaining binding (binding, competition with immobilised ligand; 5 µM): 0.3%
CN(C)c1nccc(-c2cnc3ncccn23)n1 — remaining binding (binding; 1 µM): 100%
O=C(O)[C@@H]1[C@@H](Cn2nnc3ccccc3c2=O)CC[C@H]1C(=O)c1ccc(OCCC2CCOCC2)cc1 — remaining binding (cell-free assay, competition with immobilised ligand; 1 µM): 84%
N[C@@H]1CCN(c2nccc(-c3cnn4ncccc34)n2)C1 — remaining binding (binding; 1 µM): 100%
CC(C)CC(=O)N1CCc2nc(-c3ccc(Br)cc3)nc(N(C)Cc3ccccc3)c2C1 — remaining binding (cell-free assay, competition with immobilised ligand; 0.1 µM): 100%
